The text below walks through data of ChEMBL document CHEMBL4007452, “Discovery of an Orally Selective Inhibitor of Signal Transducer and Activator of Transcription 3 Using Advanced Multiple Ligand Simultaneous Docking” (J Med Chem, 2017).

The nature of data set [1]: AUC (0 to infinity) in Sprague-Dawley rat plasma at 10 mg/kg, po measured after 24 hrs by UPLC analysis. Type of data set: ADME, organism-based. On the set-up: dose 10 mg/kg, route oral, time infinity. A digest of the protocol: (§1)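 Rat plasma sampled from 2 min to 24 h after a single i.v. (1 mg/kg) or p.o. (10 mg/kg) dose. Parameters were derived from the concentration-time profiles. The bioanalytical method was validated to FDA guidelines for selectivity, linearity, LLOQ, accuracy, precision, recovery, matrix effect and stability.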

Data set [2] relates to Rattus norvegicus. The experiment in a line: AUMC (0 to t) in Sprague-Dawley rat plasma at 1 mg/kg, iv measured after 24 hrs by UPLC analysis. The following applies: in vivo. Type of data set: ADME, organism-based. A digest of the protocol:
as §1

For data set [3], the system named is MDA-MB-231. As to the kind of experiment: Effect on total STAT3 level in human MDA-MB-231 cells at 2.5 to 5 uM after 12 hrs by immunoblot analysis. As to conditions: mda-mb-231, 12 h. Type of data set: ADME, cell-based. The essentials: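 MDA-MB-231 cells at 60–80% confluence were treated 12 h with 10% FBS at 2.5-10 µM or 2.5-5 µM, against a DMSO control. Whole-cell lysates were immunoblotted, with bands quantified as percent of control.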
A general note: In western blotting, separated proteins are transferred to a membrane and probed.

Data set [4] relates to Rattus norvegicus. The experiment in a line: AUMC (0 to infinity) in Sprague-Dawley rat plasma at 10 mg/kg, po measured after 24 hrs by UPLC analysis. The following applies: in vivo. Type of data set: ADME, organism-based. A digest of the protocol: as §1
The next data set concerns Mus musculus. The experiment in a line: Toxicity in BALB/c nude mouse xenografted with human MDA-MB-231 cells assessed as reduction in body weight at 2.5 to 10 mg/kg, po qd administered for 32 days. Format: organism-based. As to conditions: in vivo, 768 h. The essentials: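 MDA-MB-231 cells (5 x 10^6) were implanted s.c. in the flank of 6-week-old female athymic BALB/c nude mice. Oral dosing started at a tumor volume of about 100 mm3, with 8 mice per group and a saline vehicle control. […] Body weight was tracked over the 32-day treatment.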

In a further data set the test system is CCRF S-180. As to the kind of experiment: Antiproliferative activity against mouse S180 cells after 24 hrs by MTT assay. The following applies: CCRF S-180, 24 h. (In general: Tetrazolium assays rely on reduction of a dye to a coloured formazan, in cell work by metabolically active cells.)
In data set [5] the target is Epidermal growth factor receptor (Homo sapiens) (UniProt P00533). As to the kind of experiment: Inhibition of EGFR in human UW426 cells assessed as reduction in p-Akt level at 1 to 2.5 uM after 24 hrs by immunoblot analysis. Type of data set: cell-based. A digest of the protocol: (§2)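 UW426 cells at 60–80% confluence were treated 24 h at 1-2.5 µM with 10% FBS, against a DMSO control, then immunoblotted.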

Data set [6] in a line: Clearance in Sprague-Dawley rat plasma at 10 mg/kg, po measured after 24 hrs by UPLC analysis. Format: ADME, organism-based. A digest of the protocol: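 Parameters were derived from the concentration-time profiles. The bioanalytical method was validated to FDA guidelines for selectivity, linearity, LLOQ, accuracy, precision, recovery, matrix effect and stability.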
Data set [7] is described as follows: AUC (0 to t) in Sprague-Dawley rat plasma at 1 mg/kg, iv measured after 24 hrs by UPLC analysis. Type of data set: ADME, organism-based. On the set-up: dose 1 mg/kg, time < 24 hr, route intravenous. The essentials: as §1
For the next data set, the system named is MCF-10A. As to the kind of experiment: Antiproliferative activity against human MCF10A cells after 24 hrs by MTT assay. Format: cell-based. A digest of the protocol:
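Cells were seeded at 3000 per well and incubated 24 h at 37 °C. Compounds were added in triplicate with 10% FBS: 0.1-10 or 0.1-20 µM for cancer lines, 3.125-400 µM for MCF-10A. Viability was read by MTT absorbance at 595 nm, with IC50 fitted from the curves. DMSO stocks were 20 mM.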

Data set [8] deals with Epidermal growth factor receptor (Homo sapiens) (UniProt P00533). The experiment in a line: Inhibition of EGFR in human UW426 cells assessed as reduction in p-ERK1/2 (T202/Y204) level at 1 to 2.5 uM after 24 hrs by immunoblot analysis. Type of data set: cell-based. The essentials:
as §2

For data set [9], the system named is MDA-MB-231. As to the kind of experiment: Anticancer activity against human MDA-MB-231 cells xenografted in BALB/c nude mouse assessed as reduction in tumor volume at 10 mg/kg, po qd administered for 32 days. Type of data set: functional. On the set-up: scale not given: the % may be the effect or the level left. The essentials:
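Female athymic BALB/c nude mice, 6 weeks old, bearing s.c. flank MDA-MB-231 xenografts (5 x 10^6 cells). Dosing began at about 100 mm3 tumor volume; 8 mice per group, one tumor each. Drug was given orally in saline, with a saline vehicle control, for 32 days. Caliper L and W measured every other day; volume = 0.5236×L×W².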
For orientation: Xenograft models place foreign cells or tissue in a host animal.

The target in data set [10] is T1, Signal transducer and activator of transcription 3 (Homo sapiens, UniProt P40763). The following applies: 5 uM.
The target of data set [11] is T1, Signal transducer and activator of transcription 3. The following applies: 5 to 10 uM.
Data set [12] can be described thus: Oral bioavailability in Sprague-Dawley rat at 10 mg/kg measured after 24 hrs by UPLC analysis. Format: ADME, organism-based. As to conditions: in vivo.

Calls of active or inactive are those of the source. No cut-off for these calls is given here.

Chain of Epidermal growth factor receptor (Homo sapiens) (P00533 whole entry): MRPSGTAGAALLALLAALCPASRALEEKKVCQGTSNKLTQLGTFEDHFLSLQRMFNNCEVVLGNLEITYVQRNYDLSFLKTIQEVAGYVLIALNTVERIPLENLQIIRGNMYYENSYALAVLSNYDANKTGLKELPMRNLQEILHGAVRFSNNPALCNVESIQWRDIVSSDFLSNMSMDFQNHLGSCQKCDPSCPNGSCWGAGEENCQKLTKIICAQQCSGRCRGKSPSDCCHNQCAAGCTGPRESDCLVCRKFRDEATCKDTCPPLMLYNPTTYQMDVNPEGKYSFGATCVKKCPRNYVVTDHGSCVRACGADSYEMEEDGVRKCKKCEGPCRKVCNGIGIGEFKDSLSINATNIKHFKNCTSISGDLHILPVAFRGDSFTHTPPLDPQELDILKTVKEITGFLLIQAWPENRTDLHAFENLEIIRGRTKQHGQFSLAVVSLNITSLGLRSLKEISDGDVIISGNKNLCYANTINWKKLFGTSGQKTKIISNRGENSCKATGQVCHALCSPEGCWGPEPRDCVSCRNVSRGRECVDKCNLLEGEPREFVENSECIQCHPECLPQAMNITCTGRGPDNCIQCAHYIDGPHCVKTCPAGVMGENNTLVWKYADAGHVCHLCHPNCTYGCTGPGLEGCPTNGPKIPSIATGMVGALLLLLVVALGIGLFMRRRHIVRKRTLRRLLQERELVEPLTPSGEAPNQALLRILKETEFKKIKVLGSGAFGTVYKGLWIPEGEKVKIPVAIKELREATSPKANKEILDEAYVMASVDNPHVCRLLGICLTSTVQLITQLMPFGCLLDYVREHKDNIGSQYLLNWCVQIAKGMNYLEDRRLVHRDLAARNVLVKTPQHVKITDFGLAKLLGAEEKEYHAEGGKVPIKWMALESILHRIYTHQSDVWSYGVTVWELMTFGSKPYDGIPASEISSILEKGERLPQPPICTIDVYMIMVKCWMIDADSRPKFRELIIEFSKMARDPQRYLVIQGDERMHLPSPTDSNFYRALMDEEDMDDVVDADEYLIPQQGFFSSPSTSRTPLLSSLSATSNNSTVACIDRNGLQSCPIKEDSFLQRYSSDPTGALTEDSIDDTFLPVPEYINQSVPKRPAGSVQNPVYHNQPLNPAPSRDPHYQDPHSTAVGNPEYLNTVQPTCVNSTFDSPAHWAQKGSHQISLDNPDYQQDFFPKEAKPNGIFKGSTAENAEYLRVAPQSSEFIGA
T1 sequence (P40763 whole entry): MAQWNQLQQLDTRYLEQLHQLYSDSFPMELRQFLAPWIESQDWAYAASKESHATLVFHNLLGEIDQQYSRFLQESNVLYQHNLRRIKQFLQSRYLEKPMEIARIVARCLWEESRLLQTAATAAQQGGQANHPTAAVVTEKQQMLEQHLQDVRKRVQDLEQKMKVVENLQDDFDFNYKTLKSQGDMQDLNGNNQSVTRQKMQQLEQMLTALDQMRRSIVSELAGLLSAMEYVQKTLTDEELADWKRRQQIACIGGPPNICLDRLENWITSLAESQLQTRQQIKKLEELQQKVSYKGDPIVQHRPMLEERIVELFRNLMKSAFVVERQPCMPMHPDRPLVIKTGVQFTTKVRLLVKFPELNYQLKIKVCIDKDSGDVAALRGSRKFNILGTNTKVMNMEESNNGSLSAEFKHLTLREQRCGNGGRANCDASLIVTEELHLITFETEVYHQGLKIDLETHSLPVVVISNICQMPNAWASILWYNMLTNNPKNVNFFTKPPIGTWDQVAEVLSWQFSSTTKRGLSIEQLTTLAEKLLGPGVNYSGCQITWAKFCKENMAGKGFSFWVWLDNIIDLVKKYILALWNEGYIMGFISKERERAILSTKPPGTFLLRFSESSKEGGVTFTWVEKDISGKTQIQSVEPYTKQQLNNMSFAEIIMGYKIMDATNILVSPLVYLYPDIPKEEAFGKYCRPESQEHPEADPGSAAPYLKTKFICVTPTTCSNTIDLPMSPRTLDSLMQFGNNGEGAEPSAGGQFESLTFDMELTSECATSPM

Take `NS(=O)(=O)c1cccc2c1C(=O)C=C(Nc1ccccc1N1CCNCC1)C2=O`: the AUC(0-inf) in data set [1] is 889 ng·h/mL. Further, the AUMCt in the data set on Rattus norvegicus [2] turned out to be 109.3 hr2.ng/ml. For the same compound, the values for the Activity entry in the data set with MDA-MB-231 [3], in the data set with Mus musculus and with MDA-MB-231 [9] were “Non-Toxic”, “Non-Toxic” and 70%, respectively. The compound further came in with an AUMC with Rattus norvegicus [4] of 2002.1 hr2.ng/ml. In addition, the IC50 is 0.42 µM with CCRF S-180 and 129 µM in the data set on MCF-10A. The inhibition entry in [5] and in data set [8] was “inactive” each time. This compound had an apparent clearance CL/F in data set [6] of 196 mL/min/kg. The compound further displayed an AUC(0-t) at 24 h in data set [7] of 189 ng·h/mL. The inhibition result in data set [10] and in [11] was “Active” in each case. In data set [12], the bioavailability was 44.7%.

The term AUC(0-inf) denotes total exposure, with the tail of the curve extrapolated. A word on the IC50: it is the concentration that inhibits the measured activity by half. What is called CL/F is the apparent clearance, not corrected for the fraction that reaches the circulation. In general, AUC(0-t) refers to the area under the concentration-time curve up to a stated or last time point. What is called bioavailability is the share of a dose that reaches the circulation, judged against a reference dose that is usually intravenous.
